Assay results from ChEMBL document CHEMBL1126202, “Dual-action penems and carbapenems” (J Med Chem, 1992).
In brackets after ≈: the same amount, converted by molar mass.

Key:
Escherichia coli [1] = experiment: In vitro antibacterial activity against Escherichia coli TEM-1 (constitutive beta-lactamase producer); assay type: functional
Summary of the method: (§1)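 MIC was determined by agar dilution on Mueller-Hinton agar. Serial 2-fold aqueous dilutions were diluted 10-fold in agar to give final concentrations of 128 to 0.0156 μg/mL. Plates were inoculated by Steers replicator with overnight broth cultures diluted 100-fold.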

Staphylococcus aureus [2] = experiment: In vitro antibacterial activity against Staphylococcus aureus 67(methicillin resistant); assay type: functional
Summary of the method: (§2)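 MIC by agar dilution on Mueller-Hinton agar. Compounds were serially 2-fold diluted in water, final 128 to 0.0156 μg/mL in agar. Inoculum: overnight broth culture diluted 100-fold, applied with a Steers replicator.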

Streptococcus pneumoniae [3] = experiment: In vitro antibacterial activity against Streptococcus pneumoniae 6301; assay type: functional
Summary of the method: (§3)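 Streptococcal MICs were determined by agar dilution on brain heart infusion agar supplemented with 20 units/mL bovine liver catalase. Final concentrations were 128 to 0.0156 μg/mL from 2-fold dilutions. Inocula were overnight broth cultures diluted 100-fold, applied by Steers replicator.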

Proteus mirabilis [4] = experiment: (§4) In vitro antibacterial activity against Proteus mirabilis 90; assay type: functional
Summary of the method: (§5)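 Proteus MICs were determined by agar dilution on Mueller-Hinton agar containing 3% agar. Serial 2-fold dilutions gave final concentrations of 128 to 0.0156 μg/mL. Plates were replicator-inoculated with 100-fold-diluted overnight broth cultures.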

Citrobacter freundii [5] = experiment: In vitro antibacterial activity against Citrobacter freundii BS-16 (constitutive beta-lactamase producer); assay type: functional; summary of the method: as §1
Klebsiella pneumoniae [6] = experiment: In vitro antibacterial activity against Klebsiella pneumoniae A; assay type: functional; summary of the method: as §1
Streptococcus pyogenes = experiment: In vitro antibacterial activity against Streptococcus pyogenes 4; assay type: functional; summary of the method: as §3
[7] = test system: Bacteroides thetaiotaomicron; experiment: (§6) In vitro antibacterial activity against Bacteroides thetaiotaomicron 62B
Staphylococcus aureus [8] = experiment: (§7) In vitro antibacterial activity against Staphylococcus aureus 753 (constitutive beta-lactamase producer); assay type: functional; summary of the method: as §1
[9] = test system: Bacteroides thetaiotaomicron; experiment: microbe, parasite or virus in culture
Serratia marcescens [10] = experiment: In vitro antibacterial activity against Serratia marcescens SM (constitutive beta-lactamase producer); assay type: functional; summary of the method: as §1
Bacteroides fragilis [11] = experiment: In vitro antibacterial activity against Bacteroides fragilis S2; assay type: functional
Summary of the method: (§8)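 Anaerobic MICs were determined in microtiter plates in Schaedler's broth supplemented with coenzyme I and hemin. Incubation was under an oxygen-free hydrogen-carbon dioxide atmosphere.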

Escherichia coli [12] = experiment: In vitro antibacterial activity against Escherichia coli 25922; assay type: functional; summary of the method: as §1
Hathewaya histolytica = experiment: In vitro antibacterial activity against clostridium histolyticum 503-86; assay type: functional
Summary of the method: (§9)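 Anaerobic MIC, run in microtiter plates in Schaedler's broth supplemented with coenzyme I and hemin. Incubated in an oxygen-free hydrogen–carbon dioxide atmosphere.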

Enterobacter cloacae = experiment: In vitro antibacterial activity against enterobacter cloacae P99 (constitutive beta-lactamase producer); assay type: functional; summary of the method: as §1
Staphylococcus aureus [13] = experiment: In vitro antibacterial activity against staphylococcus aureus smith; assay type: functional; summary of the method: as §1
Serratia marcescens [14] = experiment: In vitro antibacterial activity against serratia marcescens SM (constitutive beta-lactamase producer); assay type: functional; summary of the method: as §1
Proteus vulgaris = experiment: In vitro antibacterial activity against proteus vulgaris ATCC 6380 (constitutive beta-lactamase producer); assay type: functional; summary of the method: as §5
Streptococcus pneumoniae [15] = experiment: In vitro antibacterial activity against streptococcus pneumoniae 6301; assay type: functional; summary of the method: as §3
Bacteroides fragilis [16] = experiment: In vitro antibacterial activity against Bacteroides fragilis F117A; assay type: functional
Summary of the method: (§10)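 MIC by broth dilution in microtiter plates, run in an oxygen-free hydrogen–carbon dioxide atmosphere. Medium: Schaedler's broth with coenzyme I and hemin added.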

Escherichia coli [17] = experiment: In vitro antibacterial activity against Escherichia coli UB1005 (nalidixic acid-resistant strain); assay type: functional; summary of the method: as §1
Clostridioides difficile [18] = experiment: In vitro antibacterial activity against Clostridium difficile 651; assay type: functional
Clostridium perfringens = experiment: In vitro antibacterial activity against Clostridium perfringens 13424; assay type: functional; summary of the method: as §10
Escherichia coli [19] = experiment: In vitro antibacterial activity against Escherichia coli 257; assay type: functional
Escherichia coli [20] = experiment: Effect on replication DNA biosynthesis in Escherichia coli H560 (permeabilised cells).; assay type: functional, organism-based
Summary of the method: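 Toluene-permeabilized E. coli H560 cells were used. Replicative DNA synthesis was measured as ATP-dependent [3H]thymidine incorporation into trichloroacetic acid-insoluble material. IC50 is the concentration giving 50% inhibition.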

Pseudomonas aeruginosa [21] = experiment: In vitro antibacterial activity against Pseudomonas aeruginosa 8780; assay type: functional; summary of the method: as §1
Citrobacter freundii [22] = experiment: In vitro antibacterial activity against citrobacter freundii BS-16 (constitutive beta-lactamase producer); assay type: functional; summary of the method: as §1
Pseudomonas aeruginosa [23] = experiment: (§11) In vitro antibacterial activity against Ps. aeruginosa 18SH (constitutive beta-lactamase producer); assay type: functional; summary of the method: as §1
Bacteroides fragilis [24] = experiment: In vitro antibacterial activity against bacteroides fragilis S2; assay type: functional; summary of the method: as §9
Clostridioides difficile [25] = experiment: In vitro antibacterial activity against Clostridium difficile 701; assay type: functional
[26] = test system: Bacteroides thetaiotaomicron; experiment: as §6; assay type: functional; summary of the method: as §8
Klebsiella pneumoniae [27] = experiment: In vitro antibacterial activity against klebsiella pneumoniae A; assay type: functional
Summary of the method: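 Agar-dilution MIC on Mueller-Hinton agar. Serial 2-fold dilutions were made in water, giving final agar concentrations of 128 to 0.0156 μg/mL. Inoculum was an overnight broth culture diluted 100-fold, applied with a multipoint replicator.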

Staphylococcus aureus [28] = experiment: as §7; assay type: functional; summary of the method: as §2; remark: listed apart in the source
Pseudomonas aeruginosa [29] = experiment: In vitro antibacterial activity against Pseudomonas aeruginosa 18SH (constitutive beta-lactamase producer); assay type: functional; summary of the method: as §1
[30] = Stability in pH 7.4 phosphate buffer at 37 degree C; assay type: physicochemical
Summary of the method: (§12)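 Compounds were held in pH 7.4 phosphate buffer at 37 °C and monitored by reverse-phase HPLC on a PRP-1 column with UV detection at 275–286 nm. The mobile phase was 0.01 M tetradecyltrimethylammonium bromide in pH 8.2 phosphate/acetonitrile. Product-peak decline was followed to at least 50%, and half-life was taken from semilogarithmic plots.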

Proteus mirabilis [31] = experiment: as §4; assay type: functional; remark: listed apart in the source
Summary of the method: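 MIC by agar dilution on Mueller-Hinton agar containing 3% agar. Compounds were serially 2-fold diluted in water, final 128 to 0.0156 μg/mL in agar. Inoculum: overnight broth culture diluted 100-fold, applied with a Steers replicator.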

Pseudomonas aeruginosa [32] = experiment: microbe, parasite or virus in culture
Pseudomonas aeruginosa [33] = experiment: as §11
[34] = Stability in pH 7.4 phosphate buffer at 37 degree C.; assay type: physicochemical; summary of the method: as §12

SMILES	MIC (Escherichia coli [1])	MIC (Staphylococcus aureus [2])	MIC (Proteus mirabilis [4])	MIC (Streptococcus pyogenes)	MIC (Enterobacter cloacae)	MIC (Staphylococcus aureus [13])	MIC (Serratia marcescens [14])	MIC (Proteus vulgaris)	MIC (Streptococcus pneumoniae [15])	MIC (Bacteroides fragilis [16])	MIC (Clostridium perfringens)	MIC (Escherichia coli [19])	MIC (Pseudomonas aeruginosa [21])	MIC (Citrobacter freundii [22])	MIC (Pseudomonas aeruginosa [23])	MIC (Bacteroides fragilis [24])	MIC (Clostridioides difficile [25])	MIC [26]	MIC (Klebsiella pneumoniae [27])	MIC (Staphylococcus aureus [28])	also measured
O=C(O)c1cn(C2CC2)c2cc(N3CCNCC3)c(F)cc2c1=O [CIPROFLOXACIN]	0.0156 µg/mL (≈ 0.0471 µM)	0.5 µg/mL (≈ 1.51 µM)	0.0625 µg/mL (≈ 0.189 µM)	0.5 µg/mL (≈ 1.51 µM)																	MIC (Streptococcus pneumoniae [3]): 1 µg/mL (≈ 3.02 µM); MIC (Citrobacter freundii [5]): 0.0313 µg/mL (≈ 0.0945 µM); MIC (Klebsiella pneumoniae [6]): 0.25 µg/mL (≈ 0.754 µM); MIC [7]: > 128 µg/mL; MIC (Staphylococcus aureus [8]): 0.25 µg/mL (≈ 0.754 µM); MIC [9]: 0.25 µg/mL (≈ 0.754 µM); MIC (Serratia marcescens [10]): 0.0313 µg/mL (≈ 0.0945 µM); MIC (Bacteroides fragilis [11]): 4 µg/mL (≈ 12.1 µM)
CN1CCN(c2c(F)cc3c(=O)c(C(=O)O)cn(CCF)c3c2F)CC1 [FLEROXACIN]	0.0625 µg/mL (≈ 0.169 µM)	0.5 µg/mL (≈ 1.35 µM)	0.25 µg/mL (≈ 0.677 µM)	2 µg/mL (≈ 5.42 µM)	0.0313 µg/mL (≈ 0.0847 µM)	0.25 µg/mL (≈ 0.677 µM)	0.0625 µg/mL (≈ 0.169 µM)	0.0625 µg/mL (≈ 0.169 µM)	4 µg/mL (≈ 10.8 µM)	64 µg/mL (≈ 173 µM)	0.5 µg/mL (≈ 1.35 µM)	0.0313 µg/mL (≈ 0.0847 µM)	2 µg/mL (≈ 5.42 µM)	0.125 µg/mL (≈ 0.338 µM)	1 µg/mL (≈ 2.71 µM)	8 µg/mL (≈ 21.7 µM)	16 µg/mL (≈ 43.3 µM)	64 µg/mL (≈ 173 µM)	0.0625 µg/mL (≈ 0.169 µM)	0.5 µg/mL (≈ 1.35 µM)	MIC (Escherichia coli [12]): 0.03 µg/mL (≈ 0.0812 µM); MIC (Hathewaya histolytica): 0.25 µg/mL (≈ 0.677 µM); MIC (Escherichia coli [17]): 0.5 µg/mL (≈ 1.35 µM); MIC (Clostridioides difficile [18]): 16 µg/mL (≈ 43.3 µM); IC50 (Escherichia coli [20]): 1 µg/mL (≈ 2.71 µM)
C[C@@H](O)[C@H]1C(=O)N2C(C(=O)[O-])=C(COC(=O)N3CCN(c4cc5c(cc4F)c(=O)c(C(=O)O)cn5C4CC4)CC3)[C@H](C)[C@H]12.[K+]	0.0313 µg/mL	0.5 µg/mL	0.125 µg/mL	0.0313 µg/mL	0.0313 µg/mL	0.125 µg/mL	0.0625 µg/mL	0.0313 µg/mL	0.0313 µg/mL	4 µg/mL	< 0.125 µg/mL	< 0.0156 µg/mL	0.5 µg/mL	0.0625 µg/mL		1 µg/mL	1 µg/mL	16 µg/mL	0.0625 µg/mL	0.5 µg/mL	MIC (Hathewaya histolytica): < 0.125 µg/mL; MIC (Clostridioides difficile [18]): 4 µg/mL; MIC (Pseudomonas aeruginosa [29]): 0.5 µg/mL; half-life [30]: 5 h
O=C([O-])C1=C(COC(=O)N2CCN(c3cc4c(cc3F)c(=O)c(C(=O)O)cn4C3CC3)CC2)SC2CC(=O)N12.[Na+] (stereo not given)	0.125 µg/mL	1 µg/mL	1 µg/mL	0.125 µg/mL	0.125 µg/mL	1 µg/mL	0.25 µg/mL	0.25 µg/mL	0.125 µg/mL			0.25 µg/mL	16 µg/mL	0.25 µg/mL	4 µg/mL				0.25 µg/mL		MIC (Escherichia coli [12]): 0.25 µg/mL; MIC (Escherichia coli [17]): 2 µg/mL; IC50 (Escherichia coli [20]): 2 µg/mL; MIC (Staphylococcus aureus [8]): 2 µg/mL; half-life [30]: 16 h
C[C@@H](O)[C@H]1C(=O)N2C(C(=O)[O-])=C(CO)[C@H](C)[C@H]12.[K+]	0.5 µg/mL	32 µg/mL	1 µg/mL	0.0625 µg/mL	0.5 µg/mL	0.125 µg/mL	1 µg/mL	0.5 µg/mL	0.0625 µg/mL			0.5 µg/mL	32 µg/mL	0.5 µg/mL	16 µg/mL				0.5 µg/mL	32 µg/mL	
C[C@@H](O)[C@H]1C(=O)N2C(C(=O)O)=C(SCCNC=N)C[C@H]12.O	0.25 µg/mL	32 µg/mL		< 0.0156 µg/mL	0.25 µg/mL	< 0.0156 µg/mL	0.25 µg/mL	1 µg/mL	< 0.0156 µg/mL	2 µg/mL	< 0.125 µg/mL	0.125 µg/mL		2 µg/mL		< 0.125 µg/mL	4 µg/mL	> 128 µg/mL	0.125 µg/mL	64 µg/mL	MIC (Hathewaya histolytica): < 0.125 µg/mL; MIC (Clostridioides difficile [18]): 4 µg/mL; MIC (Proteus mirabilis [31]): 2 µg/mL; MIC (Pseudomonas aeruginosa [32]): 2 µg/mL; MIC (Pseudomonas aeruginosa [33]): 1 µg/mL
C[C@@H](O)[C@H]1C(=O)N2C(C(=O)[O-])=C(COC(=O)c3cn(CCF)c4c(F)c(N5CCN(C)CC5)c(F)cc4c3=O)C[C@H]12.[Na+]	0.125 µg/mL	1 µg/mL	1 µg/mL	0.0157 µg/mL	0.125 µg/mL	0.125 µg/mL	0.25 µg/mL	0.25 µg/mL	0.0157 µg/mL	1 µg/mL	< 0.125 µg/mL	0.125 µg/mL	4 µg/mL	0.25 µg/mL	2 µg/mL	< 0.125 µg/mL	4 µg/mL	4 µg/mL	0.25 µg/mL	1 µg/mL	MIC (Escherichia coli [12]): 0.12 µg/mL; MIC (Escherichia coli [17]): 1 µg/mL; half-life [34]: 11 h; IC50 (Escherichia coli [20]): 10 µg/mL
